Bioassay records deposited in PubChem BioAssay by several laboratories.
hDAT+cocaine: changed human dopamine transporter uptake under cocaine IC80; AID 449768; 1.3% of 110,000 active; B-score at 10 µM; LLC-PK1 hDAT cells, [14C]-dopamine uptake with cocaine IC80; actives deviate in either direction; Q01959;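 active = Z score or B-score, a plate-position-corrected score, falls beyond the plate's 99.7% confidence bounds, in either direction; inactive = both scores lie inside the 99.7% bounds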
Target sequence (Q01959 whole entry, looked up): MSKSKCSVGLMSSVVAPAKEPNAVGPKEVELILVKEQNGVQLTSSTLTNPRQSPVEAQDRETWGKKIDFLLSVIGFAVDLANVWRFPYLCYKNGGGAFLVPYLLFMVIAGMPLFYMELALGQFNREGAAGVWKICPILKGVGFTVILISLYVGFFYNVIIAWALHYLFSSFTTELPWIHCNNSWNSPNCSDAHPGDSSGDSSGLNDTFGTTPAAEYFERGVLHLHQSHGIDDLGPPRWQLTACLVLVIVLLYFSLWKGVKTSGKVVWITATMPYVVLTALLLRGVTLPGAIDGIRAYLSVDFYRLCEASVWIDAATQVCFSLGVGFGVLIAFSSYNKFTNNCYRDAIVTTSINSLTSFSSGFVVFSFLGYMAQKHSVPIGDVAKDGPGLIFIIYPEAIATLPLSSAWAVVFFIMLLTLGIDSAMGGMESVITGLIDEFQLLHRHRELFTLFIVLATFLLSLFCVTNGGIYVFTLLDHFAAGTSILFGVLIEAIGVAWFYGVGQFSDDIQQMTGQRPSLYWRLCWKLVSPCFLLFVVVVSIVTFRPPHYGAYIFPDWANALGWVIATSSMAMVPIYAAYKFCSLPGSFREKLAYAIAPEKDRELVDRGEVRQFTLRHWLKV
Rev-RRE block: HIV Rev-RRE protein-RNA interaction inhibition. P05866. 0.79% of 97,000 active. inhibition, % at 8 µM. Rev peptide-RRE RNA binding, FRET;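 active = inhibition above the screen-wide mean plus 3 SD, cut at about 35% in these data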
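Assay system: labelled RRE RNA duplex and labelled Rev peptide / Medium: HEPES pH 7.5 salt buffer with EDTA / Reagent: labelled Rev peptide / Schedule: 5 + 15 min at 25 °C / Signal: FRET, excitation 480 nm, emission 540 nm donor and 671 nm acceptor / Benchmarks: DMSO and neomycin B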
Measles CPE: protection of cells from measles virus; AID 841; protection (pct of control), % at 4 µM; Measles virus-infected cells, CPE protection, absorbance; 1.5% of 140,000 active; in the data active = protection mostly above about 24%, no sharp cut-off; inactive = mostly below about 26%
Phagocytosis inh: macrophage phagocytosis inhibition; J774A.1 macrophage IgG-bead phagocytosis, imaging; inhibition, % at 5 µM; 0.07% of 110,000 active; AID 1029;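 active = inhibition above the mean of the plate negative controls plus 5 SD, cut at about 13% in these data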;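 note: phagocytic index as fraction of beads internalized from green versus red external bead signal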
Pyk2 oligo antag: blocks oligomerization of human Pyk2 in cells | AID 1347419 | Q14289 | z-score (the deposit names both 25 µM and 10 µM) | 0.83% of 99,000 active | Q293 cells, Pyk2 FERM NanoBiT luminescence; active compounds read low;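 active = Z-score of -3 or lower, scaled per plate to the spread of control and sample wells; inactive = z-score above -3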;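 note: negative z-score means lost luminescence so less FERM oligomerization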
Cav32 inh: blocks human Cav3.2 T-type calcium channel; O95180; Cav3.2-expressing cells, Fluo-4 calcium fluorescence FDSS; active compounds read low; B-score at 10 µM; 4% of 100,000 active;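 active = single-dose well whose peak fluorescence ratio is a statistical outlier from its plate by either plate-standardised score or position-corrected B-score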
Of the large screens only hits and unclear results are named; the others gave an inactive call; [ ] = dose if it differs, or a comment. In the library only some 5.9% were active in any assay of this set; here they are far more common.

COc1ccc(N2CCN(S(=O)(=O)c3ccc(C(=O)NCc4ccco4)cc3)CC2)cc1	Cav32 inh -3.9 (no result: Phagocytosis inh)
COc1ccc(OC)c(C(=O)CSc2nccc(-c3ccc(Br)cc3)n2)c1	none
CCOc1ccc(N2CSC3=C(C#N)C(c4ccco4)CC(=O)N3C2)cc1 (stereo not given)	none
COc1ccc(S(=O)(=O)Nc2ccc(C(F)(F)F)cc2)cc1OC	Pyk2 oligo antag -3.4, Cav32 inh -4.8
N#Cc1cn(CCCOc2ccccc2)c2ccccc12	none (no result: Phagocytosis inh)
C=CCn1c(SCC(=O)Nc2cc(C)on2)nc2sc3c(c2c1=O)CCCC3	none
CCCCOC(=O)Nc1cc(OC)c(Cl)cc1OC	Cav32 inh -2.5 (no result: Rev-RRE block)
Cc1cc(C)c(-c2csc(NC(=O)c3n[nH]c(=O)c4ccccc34)n2)c(C)c1	Measles CPE 62 (no result: hDAT+cocaine, Rev-RRE block, Pyk2 oligo antag, Cav32 inh)
CC1(C)CCCC(C)(C)N1CC(O)COCCOc1ccc(Br)cc1 (stereo not given)	none (no result: hDAT+cocaine, Rev-RRE block, Pyk2 oligo antag, Cav32 inh)
Cc1ccc(N(CC(=O)N2CCc3ccccc32)C2=NC(=O)CS2)cc1	Cav32 inh -4.3
c1ccc(-c2oc3ncnc(NCCN4CCOCC4)c3c2-c2ccccc2)cc1	none
CC(c1ccccc1)N1CCn2c(nc3cc(NC(=O)NC4CCCCC4)ccc32)C1 (stereo not given)	none
CCOc1cc(OCC)nc(S(C)(=O)=O)n1	none (no result: hDAT+cocaine, Rev-RRE block, Pyk2 oligo antag, Cav32 inh)
O=C(c1cn(-c2ccccc2)nc1-c1cccs1)N1CCN(c2ccccn2)CC1	Cav32 inh -6.2
OCCCc1nc2n(n1)C(c1cccs1)C=C(c1ccc(Br)cc1)N2 (stereo not given)	Rev-RRE block 135[fluorescence artefact?], Cav32 inh -7.9 (no result: Pyk2 oligo antag)
Cn1c(SCC(=O)c2ccc3c(c2)OCO3)nnc1C1COc2ccccc2O1 (stereo not given)	none
O=C(NCc1ccco1)c1ccc(COc2cc(Cl)ccc2Cl)cc1	none (no result: hDAT+cocaine, Rev-RRE block, Pyk2 oligo antag, Cav32 inh)
CCCCC(CC)C(=O)NCCCN1CCN(CCCNC(=O)C(CC)CCCC)CC1 (stereo not given)	Measles CPE 36, Cav32 inh -7.3 (no result: Rev-RRE block)
CC(C)C(=O)Nc1ccc(NC(=O)c2ccco2)cn1	Measles CPE 55 (no result: Rev-RRE block)
CCOC(=O)c1sc(NC(=O)C(CC)OC(=O)C(CC(C)C)NC(=O)c2ccccc2)nc1C (stereo not given)	Cav32 inh -4 (no result: Phagocytosis inh)
COc1ccc(-c2csc(N3C(=O)CNC3=S)n2)cc1	none (no result: hDAT+cocaine, Rev-RRE block, Pyk2 oligo antag, Cav32 inh)
CC(C)[C@H](NC(=O)[C@H](CC(=O)O)NC(=O)[C@H](CCCCN)NC(=O)[C@@H](N)CCCN=C(N)N)C(=O)N[C@@H](Cc1ccc(O)cc1)C(=O)O	none (no result: hDAT+cocaine, Rev-RRE block, Phagocytosis inh, Pyk2 oligo antag, Cav32 inh)
CN(C)S(=O)(=O)N1CCN(C(=O)c2cccc(Br)c2)CC1	none (no result: Phagocytosis inh)
O=C(CCn1c(=O)[nH]c2ccccc2c1=O)N1CCN(c2cccc(C(F)(F)F)c2)CC1	none
CCN(CC)c1ccc2cc(-c3nnc(-c4ccncc4)o3)c(=O)oc2c1	Rev-RRE block 143[fluorescence artefact?], Cav32 inh -4 (no result: Phagocytosis inh)
Cc1ccc(CNc2ccc(N3C(=O)CCCC3=O)cc2[N+](=O)[O-])cc1	none (no result: hDAT+cocaine, Rev-RRE block, Pyk2 oligo antag, Cav32 inh)
O=C(NC1CC1)C1=C[C@@H](c2ccc(Br)cc2)C[C@@H](OCc2ccc(CO)cc2)O1	none (no result: Rev-RRE block, Measles CPE, Phagocytosis inh, Pyk2 oligo antag)
Cc1ccc(CN2CCN(CC(=O)NC(C)CCc3ccccc3)C2=O)cc1 (stereo not given)	Cav32 inh -5.7 (no result: Pyk2 oligo antag)
COc1ccc(-c2csc(NC(CO)c3nc4ccccc4n3CCCO)n2)cc1 (stereo not given)	hDAT+cocaine 3.1 (no result: Rev-RRE block, Measles CPE, Phagocytosis inh, Pyk2 oligo antag)
CCc1nc(Nc2ccc3c(c2)OCCO3)c2oc3ccccc3c2n1	Pyk2 oligo antag -3.4
CCCOC(=O)c1ccc(NC(=O)C(CC)CC)cc1	none (no result: hDAT+cocaine, Rev-RRE block, Pyk2 oligo antag, Cav32 inh)
N#Cc1ccc(-c2ccc3c(c2)OCO3)nc1SCC(=O)OCc1ccccc1	Cav32 inh -4.6
COC(=O)c1oc2ccc(Br)cc2c1-n1cccc1	none
CCOC(=O)c1ccc(Oc2c(C)oc3c(CN4CCN(C)CC4)c(O)ccc3c2=O)cc1	none
Cn1c(SCC(=O)N2CCOCC2)nc2sc3c(c2c1=O)CCCC3	Measles CPE 38.3
CC1(C)Cc2c(c(-c3ccccc3)[nH]c(=O)c2C#N)CO1	none
COc1ccccc1C(CCNS(=O)(=O)c1ccc(C)cc1)c1ccco1 (stereo not given)	none (no result: hDAT+cocaine, Rev-RRE block, Pyk2 oligo antag, Cav32 inh)
C=CCc1ccc(O)c(-c2cc(CC=C)ccc2O)c1	Cav32 inh -5 (no result: Rev-RRE block, Measles CPE, Phagocytosis inh, Pyk2 oligo antag)
O=C(Nc1cc(C(F)(F)F)ccc1-n1cnc2ccccc21)c1ccccc1	none (no result: hDAT+cocaine, Rev-RRE block, Pyk2 oligo antag, Cav32 inh)
FC(F)(F)c1cc(-c2ccccc2)nc(NCc2cccnc2)n1	Pyk2 oligo antag -3.4 (no result: Phagocytosis inh)
